The values that follow come from ChEMBL document CHEMBL1123946, “Cholecystokinin antagonists. Synthesis and biological evaluation of 4-substituted 4H-[1,2,4]triazolo[4,3-a][1,4]benzodiazepines” (J Med Chem, 1988).

A short description of test [1]: Displacement of [125I]CCK from Cholecystokinin receptor of guinea pig brain. Further details: species or system Cavia porcellus. The gist of the method: (§1)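 Membrane binding: [125I]-CCK-33 to rat pancreas and guinea pig cortex, and [125I]gastrin to guinea pig gastric glands. Values are the means of triplicate determinations.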
Background: Displacement assays read how much labelled ligand stays bound in the presence of the test substance.

Test [2] concerns Mus musculus. Description: Effective dose for antagonism of CCK-8 inhibition of gastric emptying, 1 hr after oral administration. The class given is functional. Particulars: Stomach. The gist of the method:
(§2)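 Mice were dosed orally in 0.5% methylcellulose vehicle (N ≥ 10/dose), 1 h, 4 h or 5 h before CCK-8 (80 μg/kg, sc). CCK-8 was given 5 min before a charcoal meal, and gastric emptying was then scored. ED50 is the dose protecting 50% of mice, from regression over at least three dose levels.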

Test [3] has as its target T1, Cholecystokinin receptor type A (Rattus norvegicus, UniProt P30551).
T1 sequence (P30551 whole entry): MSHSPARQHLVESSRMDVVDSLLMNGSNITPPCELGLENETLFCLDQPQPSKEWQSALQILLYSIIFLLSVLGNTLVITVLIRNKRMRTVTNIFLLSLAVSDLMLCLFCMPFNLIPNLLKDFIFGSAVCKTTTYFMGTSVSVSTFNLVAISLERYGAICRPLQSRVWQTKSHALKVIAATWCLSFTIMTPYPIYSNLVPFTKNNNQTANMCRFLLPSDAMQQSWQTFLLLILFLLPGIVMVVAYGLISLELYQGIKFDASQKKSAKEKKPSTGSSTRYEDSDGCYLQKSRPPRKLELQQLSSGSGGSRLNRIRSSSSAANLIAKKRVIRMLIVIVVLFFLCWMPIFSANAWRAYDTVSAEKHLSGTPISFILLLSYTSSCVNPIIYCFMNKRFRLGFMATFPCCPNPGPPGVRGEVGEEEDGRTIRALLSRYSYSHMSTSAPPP
Description: Displacement of [125I]CCK from Cholecystokinin receptor of rat pancreas. The procedure, abridged: as §1

Test [4] deals with Mus musculus. The test is described as follows: Effective dose for antagonism of CCK-8 inhibition of gastric emptying, 5 hr after oral administration. Particulars: Stomach. In kind it is functional. The gist of the method:
as §2

A short description of test [5]: Displacement of [125I]gastrin from guinea pig gastric glands.
Test [6] concerns Mus musculus. The test is described as follows: Effective dose for antagonism of CCK-8 inhibition of gastric emptying, 4 hr after oral administration. Particulars: Stomach. The class given is functional. The procedure, abridged: as §2

In test [1], `Cc1nnc2n1-c1ccccc1C(c1ccccc1)=NC2NC(=O)Nc1ccc(Cl)cc1` (stereo not drawn) showed an IC50 of 0.12 µM.

`O=C(NC1N=C(c2ccccc2F)c2ccccc2-n2cnnc21)c1ccc(Cl)cc1` (stereo not drawn) had an IC50 in test [1] of 9.3 µM. Moreover, in the test with Mus musculus [2], the 50% effect level (ED50) was put at a dose of 0.12 mg/kg.

With `Fc1ccccc1C1=N[C@H](Cc2c[nH]c3ccccc23)c2nncn2-c2ccccc21`, the IC50 in test [1] was approximately 100 µM.

In the case of `CN(C)Cc1nnc2n1-c1ccccc1C(c1ccccc1F)=N[C@@H]2Cc1c[nH]c2ccccc12`, the IC50 in test [1] is approximately 100 µM.

Molecule `O=C(NC1N=C(c2ccccc2F)c2ccccc2-n2cnnc21)OCc1ccccc1` (stereo not drawn) had an IC50 in test [1] of 8 µM.

`Fc1ccccc1C1=N[C@H](Cc2c[nH]c3ccccc23)c2nnc(-c3ccccc3)n2-c2ccccc21` returned an IC50 in test [1] of approximately 100 µM.

As for `O=C(NC1N=C(c2ccccc2)c2ccccc2-n2cnnc21)OCc1ccccc1` (stereo not drawn), the IC50 in test [3] is 0.1 µM; in test [1] it was 7.7 µM.

In the case of `O=C(NC1N=C(c2ccccc2F)c2ccccc2-n2cnnc21)c1cc2ccccc2[nH]1` (stereo not drawn), the ED50 in the test on Mus musculus [4] is 0.12 mg/kg; in the test with Mus musculus [2], 0.02 mg/kg. The IC50 in test [1] came to 0.053 µM.

As for `Fc1ccccc1C1=N[C@H](Cc2c[nH]c3ccccc23)c2nnc(C(Cl)(Cl)Cl)n2-c2ccccc21`, the IC50 in test [1] was more than 100 µM.

Regarding `Cc1nnc2n1-c1ccccc1C(c1ccccc1F)=N[C@@H]2Cc1c[nH]c2ccccc12`, the 50% effective dose (ED50) came out at 200 mg/kg in the test on Mus musculus [4] and 76 mg/kg in the test on Mus musculus [2]. Also, the IC50 in test [1] came to 39 µM; in test [5] it was 12 µM.

Consider `O=C(Nc1ccc(Cl)cc1)NC1N=C(c2ccccc2)c2ccccc2-n2cnnc21` (stereo not drawn), for which, in test [1], the concentration for half-maximal inhibition (IC50) turned out to be 0.48 µM.

In the case of `Cc1nnc2n1-c1ccccc1C(c1ccccc1F)=NC2NC(=O)c1cc2ccccc2[nH]1` (stereo not drawn), the 50% inhibitory concentration (IC50) turned out to be 0.0002 µM in test [3] and 0.008 µM in test [1]. Also, the ED50 with Mus musculus [2] was determined as 0.05 mg/kg; with Mus musculus [6], 0.13 mg/kg.

Turning to `Cc1nnc2n1-c1ccc(Cl)cc1C(c1ccccc1)=NC2` [ALPRAZOLAM], the IC50 in test [3] was 64 µM; in test [1] it was more than 100 µM.

In the case of `CN1C(=O)[C@@H](NC(=O)c2cc3ccccc3[nH]2)N=C(c2ccccc2)c2ccccc21` [DEVAZEPIDE], the figures for the ED50 with Mus musculus [4] and in the test with Mus musculus [2] were 0.06 mg/kg and 0.04 mg/kg, respectively.

Consider `Cc1nnc2n1-c1ccc(Cl)cc1C(c1ccccc1Cl)=NC2` [TRIAZOLAM], for which the IC50 is 39 µM in test [3] and more than 100 µM in test [1].

As a reminder, the IC50 is the concentration that inhibits the measured activity by half. Higher therefore signals weaker potency. As usually defined, the ED50 is the dose that gives a 50% effect, or the effect in half of the subjects. Low readings indicate greater potency, high ones weaker potency.
